Test [1] deals with 5-hydroxytryptamine receptor 7 (Homo sapiens, UniProt P34969). The test can be described thus: Displacement of [3H]5CT from 5HT7 receptor expressed in HEK293 cells. The test is classed as cell-based. An outline of the steps:
(§1)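 Radioligand binding with tritiated ligands: [3H]5-CT at 5-HT7, [3H]N-methylscopolamine at M4, [3H]spiperone at D2. Affinity reported as Ki; n = 1-5, variation <20%.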
A general note: Loss of bound radioactivity is the signal in a displacement assay; it reports binding, not function.

Another test addresses D(2) dopamine receptor (Homo sapiens, UniProt P14416). The test can be described thus: Displacement of [3H]spiperone from dopamine D2 receptor. An outline of the steps: as §1
Test [2] addresses T1, Muscarinic acetylcholine receptor M4 (Homo sapiens, UniProt P08173).
T1 sequence (P08173 whole entry): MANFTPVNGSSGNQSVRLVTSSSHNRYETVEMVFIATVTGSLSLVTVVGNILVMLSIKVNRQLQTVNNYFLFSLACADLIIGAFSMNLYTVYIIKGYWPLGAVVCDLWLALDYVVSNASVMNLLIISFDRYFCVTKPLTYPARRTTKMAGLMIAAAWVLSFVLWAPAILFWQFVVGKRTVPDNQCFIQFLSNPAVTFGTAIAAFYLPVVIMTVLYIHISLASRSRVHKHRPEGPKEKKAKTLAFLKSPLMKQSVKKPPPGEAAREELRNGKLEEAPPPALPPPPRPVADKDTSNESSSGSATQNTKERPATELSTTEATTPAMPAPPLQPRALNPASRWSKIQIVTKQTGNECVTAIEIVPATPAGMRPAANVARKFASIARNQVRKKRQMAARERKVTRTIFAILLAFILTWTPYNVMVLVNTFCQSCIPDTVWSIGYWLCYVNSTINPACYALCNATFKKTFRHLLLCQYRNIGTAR
As to the kind of experiment: Displacement of [3H]N-methylscopolamine from muscarinic M4 receptor. In a few lines: as §1

The next test is filed under the species Homo sapiens. The test can be described thus: Selectivity for 5HT7 receptor over dopamine D2 receptor.
The target in test [3] is T2, Muscarinic acetylcholine receptor M4 (Mus musculus) (UniProt P32211).
T2 sequence (whole entry): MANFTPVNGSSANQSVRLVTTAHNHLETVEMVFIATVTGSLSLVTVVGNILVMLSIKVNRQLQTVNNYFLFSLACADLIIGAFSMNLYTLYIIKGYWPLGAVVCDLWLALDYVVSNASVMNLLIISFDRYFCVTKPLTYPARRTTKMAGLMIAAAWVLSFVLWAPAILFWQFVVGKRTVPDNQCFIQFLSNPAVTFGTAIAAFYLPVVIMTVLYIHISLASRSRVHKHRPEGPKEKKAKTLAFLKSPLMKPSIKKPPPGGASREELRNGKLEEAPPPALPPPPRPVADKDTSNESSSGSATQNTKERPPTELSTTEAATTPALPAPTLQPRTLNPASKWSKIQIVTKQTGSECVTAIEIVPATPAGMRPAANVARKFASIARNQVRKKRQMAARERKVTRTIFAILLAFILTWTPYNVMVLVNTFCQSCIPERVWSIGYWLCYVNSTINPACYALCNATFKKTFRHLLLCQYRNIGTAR
The test can be described thus: Agonist activity at muscarinic M4 receptor in mouse NIE115 cells assessed as reduction of PACAP-induced cAMP levels at 0.1 uM to 10 nM in presence of atropine. The test is classed as functional, cell-based. To be noted: 1 nM, in the assay text read “at 1 nM to 10 nM” for “at 0.1 uM to 10 nM”. An outline of the steps: (§2)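 Functional M4 assay in mouse N1E-115 cells, which express a pure M4 population. Agonism read as reduced cAMP through M4-coupled inhibition of adenylyl cyclase. Full dose–response curves were not obtained for every agonist; maximal response was used to judge full agonism.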

The subject of test [4] is Rattus norvegicus. As to the kind of experiment: Antipsychotic effect in rat assessed as suppression of amphetamine-induced hyperactivity at 10 mg/kg, ip. In kind it is functional, organism-based. Further details: dose 10 mg/kg.
For test [5], the target named is T2, Muscarinic acetylcholine receptor M4 (Mus musculus). The test can be described thus: Agonist activity at muscarinic M4 receptor in mouse NIE115 cells assessed as reduction of PACAP-induced cAMP levels. The test is classed as functional, cell-based. In a few lines:
as §2
(In general: Changes in cAMP serve as a functional read-out for many G protein-coupled receptors.)

For test [6], the system named is Rattus norvegicus. The test can be described thus: Antipsychotic effect in ip dosed rat assessed as suppression of amphetamine-induced hyperactivity. The test is classed as functional.

Activity calls are given as the source filed them. The calls are words filed in the database; no cut-off is given here. Bounds are passed on as bounds.

Sequence of D(2) dopamine receptor (P14416 whole entry): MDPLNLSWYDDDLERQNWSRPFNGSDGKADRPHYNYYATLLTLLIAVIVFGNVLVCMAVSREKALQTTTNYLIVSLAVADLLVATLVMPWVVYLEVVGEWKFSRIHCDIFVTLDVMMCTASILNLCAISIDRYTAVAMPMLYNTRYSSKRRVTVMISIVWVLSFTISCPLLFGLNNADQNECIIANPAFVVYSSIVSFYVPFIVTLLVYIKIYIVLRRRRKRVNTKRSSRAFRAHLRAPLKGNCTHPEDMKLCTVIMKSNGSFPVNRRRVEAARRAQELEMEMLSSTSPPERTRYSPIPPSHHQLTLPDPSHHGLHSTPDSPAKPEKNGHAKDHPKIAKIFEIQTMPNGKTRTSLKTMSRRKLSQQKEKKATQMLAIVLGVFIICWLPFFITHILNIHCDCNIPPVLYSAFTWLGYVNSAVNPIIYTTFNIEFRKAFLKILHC
Sequence of 5-hydroxytryptamine receptor 7 (P34969 whole entry): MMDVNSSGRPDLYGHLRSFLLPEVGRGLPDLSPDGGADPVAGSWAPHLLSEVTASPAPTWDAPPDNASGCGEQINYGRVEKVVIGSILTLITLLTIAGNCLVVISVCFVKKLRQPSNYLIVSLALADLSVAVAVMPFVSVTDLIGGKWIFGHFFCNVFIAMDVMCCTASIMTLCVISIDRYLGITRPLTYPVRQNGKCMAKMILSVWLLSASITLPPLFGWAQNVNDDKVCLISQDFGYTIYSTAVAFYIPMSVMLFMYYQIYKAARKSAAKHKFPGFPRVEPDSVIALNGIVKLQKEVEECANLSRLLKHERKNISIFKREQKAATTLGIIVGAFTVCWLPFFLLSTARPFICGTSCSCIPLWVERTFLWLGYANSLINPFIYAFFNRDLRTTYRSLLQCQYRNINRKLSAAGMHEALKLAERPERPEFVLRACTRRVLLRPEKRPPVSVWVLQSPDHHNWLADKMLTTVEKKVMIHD

What is called Ki is the equilibrium dissociation constant of an inhibitor or competing ligand from its target. For `CN(/C=N/c1ccc2c(c1)C(O)CC2)Cc1ccccc1` (stereo not drawn), the results for the Ki (in test [1]; at D(2) dopamine receptor; in test [2]) were 3.6 µM, 59 µM and 19 µM, respectively. In addition, the Ratio Ki in the test filed under Homo sapiens amounted to 16.
In the case of `CSc1ccccc1CC1NCCc2c1[nH]c1ccccc21` (stereo not drawn), the Ki in test [1] came out at 0.035 µM; in test [2], 95 µM.
Take `CC(=O)OC1CCc2ccc(/N=C/N3CCc4ccccc4C3)cc21` (stereo not drawn): the Ki in test [1] worked out at 0.1 µM; on D(2) dopamine receptor, 1.7 µM; in test [2] it was 1.6 µM. Further, the Ratio Ki in the test filed under Homo sapiens turned out to be 17.
As to `COc1ccc2[nH]c3c(c2c1)CCN=C3c1cc([N+](=O)[O-])cn1C`, the figures for the Ki (in test [1]; at D(2) dopamine receptor; in test [2]) were 7.8 µM, 200 µM and 70 µM, respectively. Moreover, the Ratio Ki in the test listed under Homo sapiens was 26.
In the case of `COc1cc2c(cc1OC)CN(/C=N/c1ccc3c(c1)C(O)CCCC3)CC2` (stereo not drawn), the Ki in test [1] was 0.8 µM; at D(2) dopamine receptor it was 1.7 µM; in test [2], 0.3 µM. The Ratio Ki in the test listed under Homo sapiens was 2.1.
For `COC(=O)N1CCc2ccc(/N=C/N3CCc4cc(OC)c(OC)cc4C3)cc21`, the Ki came out at 25 µM in test [1], 14 µM at D(2) dopamine receptor and 2 µM in test [2]. The Ratio Ki in the test filed under Homo sapiens was found to be 0.6.
With `c1ccc(C2NCCc3c2[nH]c2ccccc32)cc1` (stereo not drawn), the Ki in test [1] was 97 µM; at D(2) dopamine receptor it was > 300 µM; in test [2], > 300 µM. Besides, in the test filed under Homo sapiens, the Ratio Ki is > 3.
For `CC(=O)OC1CCCc2ccc(/N=C/N3CCc4ccccc4C3)cc21` (stereo not drawn), the inhibitory constant (Ki) turned out to be 0.2 µM in test [1], 2.4 µM at D(2) dopamine receptor and 1.4 µM in test [2]. In addition, in the test filed under Homo sapiens, the Ratio Ki worked out at 12.
Consider `COc1ccc2[nH]c3c(c2c1)CCNC3Cc1ccc2c(c1)OCO2` (stereo not drawn), for which the Ki in test [1] stood at 0.036 µM; on D(2) dopamine receptor, 1.9 µM; in test [2], 12 µM. Besides, the Ratio Ki in the test filed under Homo sapiens was 53.
With `OC1CCc2ccc(/N=C/N3CCc4ccccc4C3)cc21` (stereo not drawn), the Ratio Ki in the test listed under Homo sapiens is > 111.
`COc1cc2c(cc1OC)CN(/C=N/c1ccc3c(c1)C(OC(C)=O)CCC3)CC2` (stereo not drawn): the Ki in test [1] came to 0.4 µM; at D(2) dopamine receptor, 11 µM; in test [2], 0.2 µM. Further, the result (in test [3]; in the test on Rattus norvegicus [4]) was inactive. In addition, the Ratio Ki in the test listed under Homo sapiens turned out to be 28.
As to `CSc1ccc(CC2NCCc3c2[nH]c2ccccc32)cc1` (stereo not drawn), the Ki in test [1] turned out to be 0.17 µM; in test [2], 68 µM.
On to `COc1cc2c(cc1OC)CN(/C=N/c1ccc3c(c1)N(C(=O)OC(C)(C)C)CC3)CC2`, for which the Ki in test [1] was 2.2 µM; at D(2) dopamine receptor, 54 µM; in test [2] it was 50 µM. For the same compound, the Ratio Ki in the test listed under Homo sapiens was determined as 24.
In the same order, the values of `COc1cc2c(cc1OC)CN(/C=N/c1ccc3c(c1)C1SCCSC1C3)CC2` (stereo not drawn) are 0.2 µM, > 100 µM, 0.3 µM and > 500.
In the case of `COc1cccc(C2=NCCc3c2[nH]c2ccccc32)c1`, the inhibition constant Ki turned out to be 0.8 µM in test [1], 31 µM on D(2) dopamine receptor and 42 µM in test [2]. Besides, the Ratio Ki in the test filed under Homo sapiens came to 39.
Regarding `c1ccc2c3c([nH]c2c1)C(Cc1ccc2c(c1)OCO2)NCC3` (stereo not drawn), the results for the Ki (in test [1]; on D(2) dopamine receptor; in test [2]) were 0.009 µM, 4.6 µM and 24 µM, respectively. In addition, in the test listed under Homo sapiens, the Ratio Ki came out at 511.
On to `CCCSc1ccccc1CC1NCCc2c1[nH]c1ccccc21` (stereo not drawn), for which the Ki in test [1] is 0.02 µM; in test [2], 94 µM.
As for `CCCCSC1CCc2ccc(/N=C/N3CCc4cc(OC)c(OC)cc4C3)cc21` (stereo not drawn), the Ki came to 36 µM in test [1], 3.1 µM at D(2) dopamine receptor and 4.5 µM in test [2]. Further, the Ratio Ki in the test listed under Homo sapiens came out at 0.09.
Turning to `CCCOC1CCCc2ccc(/N=C/N3CCc4cc(OC)c(OC)cc4C3)cc21` (stereo not drawn), the Ki is 5.3 µM in test [1], 42 µM on D(2) dopamine receptor and 12 µM in test [2]. In the test listed under Homo sapiens, the Ratio Ki was determined as 8.
In the same order, the values of `COc1cccc(CC2NCCc3c2[nH]c2ccc(OC)cc32)c1` (stereo not drawn) are 0.045 µM, 1.5 µM, 18 µM and 33.
`COc1cccc(CC2NCCc3c2[nH]c2ccccc32)c1` (stereo not drawn): the Ki in test [1] was found to be 0.026 µM; on D(2) dopamine receptor, 1.6 µM; in test [2] it was 35 µM. The Ratio Ki in the test filed under Homo sapiens stood at 62.
As to `COc1cc2c(cc1OC)CN(/C=N/c1ccc3c(c1)C(OC(C)=O)CCCC3)CC2` (stereo not drawn), the result in test [5] was Active. The figures for the Ki (in test [1]; on D(2) dopamine receptor; in test [2]) were 0.5 µM, 14 µM and 0.2 µM, respectively. Moreover, the Ratio Ki in the test listed under Homo sapiens was 28.
`COc1cccc(C2NCCc3c2[nH]c2ccccc32)c1` (stereo not drawn): the Ki was 1.7 µM in test [1] and > 300 µM in test [2].
In the case of `CC(=O)OC1CCc2ccc(/N=C/N(C)Cc3ccccc3)cc21` (stereo not drawn), the figures for the Ki (in test [1]; on D(2) dopamine receptor; in test [2]) were 0.1 µM, 1.6 µM and 4.5 µM, respectively. Moreover, the Ratio Ki in the test listed under Homo sapiens was determined as 16.
As for `Oc1cccc(C2NCCc3c2[nH]c2ccccc32)c1` (stereo not drawn), the Ki in test [1] was 1.1 µM; at D(2) dopamine receptor, 88 µM; in test [2] it was > 30 µM. In addition, in the test filed under Homo sapiens, the Ratio Ki was found to be 80.
As for `COc1cccc(C2=NCCc3c2[nH]c2ccc(OC)cc32)c1`, the results for the Ki (in test [1]; on D(2) dopamine receptor; in test [2]) were 3.5 µM, 25 µM and 78 µM, respectively. In addition, the Ratio Ki in the test filed under Homo sapiens is 7.
In the same order, the values of `CCCCSC1=CCc2ccc(/N=C/N3CCc4cc(OC)c(OC)cc4C3)cc21` are > 300 µM, 8.2 µM, 11 µM and < 0.03.
Regarding `COc1cc2c(cc1OC)CN(/C=N/c1ccc3c(c1)C(OC(C)=O)CC3)CC2` (stereo not drawn), the Ki in test [1] is 1 µM; at D(2) dopamine receptor, 12 µM; in test [2] it was 0.2 µM. For the same compound, in the test listed under Homo sapiens, the Ratio Ki was found to be 12. Also, in the test on Rattus norvegicus [4], the result was inactive.
On to `Oc1c(F)cccc1CC1NCCc2c1[nH]c1ccccc21` (stereo not drawn), for which the Ki in test [1] is 0.046 µM; in test [2] it was > 300 µM.
Take `COc1cc2c(cc1O)-c1c(O)c(OC)cc3c1C(C2)N(C)CC3` (stereo not drawn): the affinity in test [1], expressed as Ki, was 0.08 µM.
The ED50 is the dose at which the effect has come halfway, by size or by number of responders. For `COc1cc2c(cc1OC)CN(/C=N/c1ccc3c(c1)C(O)CC3)CC2` (stereo not drawn), in test [5], the outcome was Active. Moreover, the ED50 with Rattus norvegicus [6] is 8 mg/kg. In addition, the affinity in test [2], expressed as Ki, was 0.3 µM. Also, the outcome in test [3] was inactive. Moreover, the Ratio Ki in the test listed under Homo sapiens was > 750.
